hERG protect: hERG rescue from dofetilide block, primary screen, cell-based, CHO-hERG, FluxOR thallium flux, dofetilide IC70; hit rate 0.51% among 310,000; activation (rescue from dofetilide block), less the hit threshold, % at 10 µM; AID 1511, 2009; dofetilide IC70 present; Voltage-gated inwardly rectifying potassium channel KCNH2 (Homo sapiens), Q12809;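 active = activation above the mean of controls blocked by dofetilide plus 5 SD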;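 note: thallium influx through hERG after potassium depolarization seen as dye fluorescence rise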
KCNQ1 inh: inhibitors of human KCNQ1 channel, primary screen, cell-based, thallium flux, high-throughput. Potassium voltage-gated channel subfamily KQT member 1 (Homo sapiens), P51787. CHO-K1 KCNQ1, FluxOR thallium flux fluorescence; stronger effect = higher value. B-score at 10 µM. hit rate 1.3% among 310,000. AID 2642, 2010;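 active = compounds whose thallium flux B-score, printed positive for inhibition, exceeds three library SD while starting fluorescence stays within three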;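 note: channel opened by potassium depolarization with thallium stimulus after 20 min compound exposure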
KCNK9 block: KCNK9 potassium channel inhibitors, primary screen, HEK293 cells, thallium flux. FluxOR thallium flux fluorescence; stronger effect = lower value. hit rate 1.2% among 310,000. AID 488922, 2010. Potassium channel subfamily K member 9 (Homo sapiens), Q9NPC2. B-score at 10 µM;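 active = ratio B-score over 3 SD below the library mean, with starting fluorescence within 5 SD of its mean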;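 note: negative B-score means less thallium flux so channel inhibition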
Kir21 inh: inhibitors of mouse Kir2.1 inward-rectifier potassium channel; Inward rectifier potassium channel 2 (Mus musculus), P35561; HEK293-Kir2.1, FluxOR thallium flux fluorescence; stronger effect = lower value; B-score at 10 µM; hit rate 0.85% among 310,000; AID 1672, 2009;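 active = fluorescence ratio B-score at or below minus 3 SD of library scores, with starting-brightness B-score within 2 SD, cut at about -4.2 in these data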;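 note: channel flux triggered by added potassium and thallium sulfate stimulus; B-score of peak minus minimum fluorescence over baseline after thallium stimulus; more negative B-score means stronger Kir2.1 block with less thallium influx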
Target sequence (P35561 whole entry, looked up): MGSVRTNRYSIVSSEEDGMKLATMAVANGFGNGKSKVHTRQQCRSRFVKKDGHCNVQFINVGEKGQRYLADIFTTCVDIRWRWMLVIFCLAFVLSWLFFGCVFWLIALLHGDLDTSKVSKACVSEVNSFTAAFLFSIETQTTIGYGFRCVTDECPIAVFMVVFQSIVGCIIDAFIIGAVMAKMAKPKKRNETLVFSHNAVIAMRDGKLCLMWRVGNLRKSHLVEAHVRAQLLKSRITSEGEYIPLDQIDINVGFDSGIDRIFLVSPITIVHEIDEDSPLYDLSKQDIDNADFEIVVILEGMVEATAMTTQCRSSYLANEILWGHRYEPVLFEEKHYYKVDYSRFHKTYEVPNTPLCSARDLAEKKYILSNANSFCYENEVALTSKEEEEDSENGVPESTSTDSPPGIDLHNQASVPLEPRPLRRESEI
KCNQ1 act: potentiators or activators of KCNQ1 channel, primary screen, cell-based, thallium flux, high-throughput | B-score at 10 µM | Potassium voltage-gated channel subfamily KQT member 1 (Homo sapiens), P51787 | hit rate 0.35% among 310,000 | CHO-K1 KCNQ1, thallium flux FluxOR fluorescence; stronger effect = higher value;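 active = fluorescence ratio B-score, a plate-corrected score, at least three library SD, with initial intensity B-score within 5 SD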
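System: CHO-K1 cells stably expressing KCNQ1 / Medium: assay buffer for compound exposure, DMSO matched across wells / Reagent: thallium- and potassium-containing depolarizing buffer / Compound: one concentration, matched DMSO / Incubation: 20 min compound pretreatment at room temperature / Measured by: kinetic FluxOR fluorescence, 10 s baseline plus 110 s post-stimulus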
KCNK3 block: human KCNK3 channel inhibitors, primary screen, CHO cells, FluxOR thallium flux, B-score | Potassium channel subfamily K member 3 (Homo sapiens), O14649 | FluxOR fluorescence; stronger effect = lower value | B-score at 10 µM | hit rate 0.84% among 340,000 | AID 602410, 2012;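 active = B-score under library mean minus 4 SD, starting fluorescence ratio at most library mean plus 5 SD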;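 note: more negative B-score means stronger inhibition of thallium flux through KCNK3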
* = called active by the depositor; i = inactive; / = not tested or not shown. In the library only some 3.8% were active in any assay of this set; here they are far more common.

SMILES | hERG protect | KCNQ1 inh | KCNK9 block | Kir21 inh | KCNQ1 act | KCNK3 block
CC1(C)Cc2c(C#N)c(NC3CCCCC3)nc(-c3ccco3)c2CO1 | -22 | 6* | i | -1.4 | i | i
O=C(O)c1cc(-c2cccc([N+](=O)[O-])c2)n[nH]1 | 49* | i | i | -1.9 | i | i
C=CCn1c(C)cc(-c2csc(NCC)n2)c1C | -12 | 6* | i | -0.3 | i | i
COc1ccc(NC(=O)C(=O)NNC(=O)C(C)Oc2ccc(Cl)cc2Cl)cc1 (stereo not drawn) | 35* | i | i | -0.25 | 108* | i
C=CCC1(NC(C)c2ccccc2)CCCCC1 (stereo not drawn) | -7 | i | i | -1.2 | i | i
CCn1cc(CN2CCCC(CO)(Cc3ccc(F)cc3)C2)c2ccccc21 (stereo not drawn) | -8 | i | i | -5.2* | i | i
CCN1CCN(Cc2ccc(NC(=O)Nc3ccc(SC)cc3)cc2)CC1 | -12 | i | i | -4.8* | i | i
COc1ccc(N2C(C(C)=O)=NN(c3ccccc3)C2c2cccs2)cc1 (stereo not drawn) | -9 | 7* | i | 0.36 | i | i
CC1Oc2ccccc2N(CC(=O)N2CCCCCC2)C1=O (stereo not drawn) | 2 | i | i | 0.06 | 22* | i
COc1ccccc1NC(=O)CSc1c2c(nc3ccccc13)CCC2 | -10 | i | i | -10* | i | i
Cc1ccc(C)c(C(=O)OCC(=O)Nc2cccc(S(=O)(=O)N3CCCCC3)c2)c1 | / | / | / | / | / | -9.6*
COc1cc(C(=O)Nc2nc(N)n(-c3ccccc3)n2)cc(OC)c1OC | -7 | i | i | 1.2 | i | i
COC(C(=O)N/N=C(\C)c1ccc(C)cc1)c1ccccc1 (stereo not drawn) | -5 | i | i | -0.03 | i | i
CC(C)(C)c1nnc2sc(SCC(=O)N3CCc4ccccc43)nn2c1=O | -9 | i | i | -0.04 | i | i
C=CCc1cc(Cl)ccc1OCCCNCCO | -6 | i | i | -5.4* | i | i
CCOC(=O)/C(=C/C=C/c1ccccc1)NC(=O)c1ccccc1 | -13 | i | -7.4* | -0.64 | i | i
CC(C)C(OC(=O)c1ccccc1)c1nccc2ccccc12 (stereo not drawn) | -21 | i | i | -0.02 | i | i
O=C(Nc1ccc(C(=O)Oc2ccccc2)c(O)c1)c1ccco1 | -10 | i | -7.2* | 0.86 | i | i
O=C(C(Sc1ccccc1)c1ccc(Br)cc1)N1CCOCC1 (stereo not drawn) | -8 | i | i | -5.8* | i | i
COc1ccccc1N1C(=O)S/C(=C\c2ccc(C)s2)C1=O | 4.8* | i | i | 0.08 | i | i
Cc1cccc(N2CCN(CC(=O)N(C)Cc3ccccc3)CC2C)c1 (stereo not drawn) | -4 | i | i | -0.16 | i | i
Clc1ccc(-[n+]2c(-c3cccc(Br)c3)[nH]c3nc4ccccc4nc32)cc1 | -11 | 10* | i | -0.46 | i | i
Cc1ccc(C(OCCN(C)C)c2cccc(C(F)(F)F)c2)cc1 (stereo not drawn) | -8 | i | i | -5.2* | i | i
CCCN(CCC)c1nc2ccccc2n2c(C)nnc12 | -10 | i | i | 0 | i | i
COC(=O)c1sccc1NC(=O)c1cc2c(s1)CCCC2 | -9 | i | -6.7* | 0.11 | i | i
SMILES | hERG protect | KCNQ1 inh | KCNK9 block | Kir21 inh | KCNQ1 act | KCNK3 block
Clc1cccc(CNCCNCc2cccc(Cl)c2)c1 | -16 | i | i | -4.3* | i | i
O=C(NC(=S)Nc1ccc(Br)cn1)c1cncc(Br)c1 | 0 | i | i | -0.77 | i | i
O=C1CCCCN1CCC(=O)N1CCCC(Nc2ccccc2)C1 (stereo not drawn) | -9 | i | i | 1 | i | i
COc1ccc(OC)c(CCNC(=O)CCc2cn(C)c3ccccc23)c1 | 1 | i | i | -5.6* | i | i
Cc1ccc(C(=O)Nc2cccnc2Oc2ccc(Cl)cc2)cc1 | -12 | i | i | -1.4 | i | i
O=C(Cn1nnc(-c2cccs2)n1)N1CCc2ccccc2C1 | -5 | i | i | 1.1 | i | i
COC(=O)CCC(=O)NNC(=O)c1ccc(Cl)cc1Cl | 1 | i | i | -0.12 | i | i
CCOC(=O)N1CCOCCOCCN(C(=O)OCC)CCOCC1 | -6 | i | i | 0.1 | i | i
COc1ccc(OC)c(CCNC(=O)Cn2ccc3cc(S(=O)(=O)N4CCCC4)ccc32)c1 | -8 | i | i | 0.57 | i | i
CCc1nnc(NS(=O)(=O)c2ccc(NC(=O)/C=C/C(=O)O)cc2)s1 | -5 | i | i | 0.52 | i | i
Cc1nc(N)nc(N)c1CCCc1ccc(Cl)c(Cl)c1 | -14 | i | i | -7.8* | i | i
O=C(NC(=S)N1CCN(Cc2ccc3c(c2)OCO3)CC1)c1cccc(Br)c1 | 25* | i | i | 0.63 | 29* | i
COc1ccc(C)cc1S(=O)(=O)NCc1cccs1 | -4 | i | i | -1.2 | i | i
COC(=O)Oc1c(Br)c(=O)oc2ccccc12 | -34 | i | i | -4.8* | i | i
COc1ccc2[nH]c3c(c2c1)[C@@H]1CCN2C(=O)CCC[C@H](C3)[C@H]12 | -5 | i | i | -0.18 | i | i
O=C(COC(=O)/C=C/c1ccc([N+](=O)[O-])cc1)NCc1ccco1 | -5 | i | i | 1.6 | i | i
CC(C)(C)OC(=O)NCCc1nnc(SCc2ccccc2Cl)o1 | -4 | i | i | -5.5* | i | i
Cc1ccc(S(=O)(=O)N2CCOCC2)cc1C(=O)O | -7 | i | i | -0.06 | i | i
CC(=O)N1CCOc2ccc(S(=O)(=O)NCc3ccccc3Cl)cc21 | -9 | i | i | -2.6 | i | i
O=C(OCCCOC(=O)c1ccc(O)cc1)c1ccc(O)cc1 | -23 | i | i | -4.9* | i | i
CCCCCn1c(N2CCC(Cc3ccccc3)CC2)nc2c1c(=O)[nH]c(=O)n2C | -11 | i | i | 1.3 | i | i
Cc1ccc(NC(=O)c2cccc3cccnc23)cc1 | -8 | i | -7.6* | 0.17 | i | i

Screens deposited in PubChem BioAssay by Johns Hopkins Ion Channel Center.
